Test results: ChEMBL document CHEMBL4130356, “Design, synthesis and 2D QSAR study of novel pyridine and quinolone hydrazone derivatives as potential antimicrobial and antitubercular agents” (Eur J Med Chem, 2017)
≈ marks a conversion by molar mass, not a printed value. Calls of active or inactive are those of the source. No cut-off for these calls is given here.

Key:
Staphylococcus aureus [1] = experiment: Antimicrobial activity against Staphylococcus aureus RCMB 010028 assessed as diameter of zone inhibition at 100 ug/ml after 24 hrs by agar well diffusion assay; format: functional; conditions: for zone of inhibition at 100 µg/mL: RCMB 010028, 24 h, read-out: DIZ
How it was run: (§1)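 Agar well diffusion on nutrient agar plates seeded with the bacterium, using 1 cm wells. Plates were held at 4°C for 1 h for diffusion, then incubated at 37°C. Inhibition zone diameters were measured at 24 h. Ciprofloxacin was the positive control. Run in triplicate, with the mean zone reported.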

Streptococcus pneumoniae [2] = experiment: Antimicrobial activity against Streptococcus pneumoniae RCMB 010010 after 24 hrs by serial dilution method; format: functional; conditions: RCMB 010010, 24 h
How it was run: (§2)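 Serial twofold dilution in microtiter plates starting from a 100 mmol stock in DMSO; final concentrations 125 down to 0.12 […]. Incubated at 37°C and read on a microplate reader after 24 h. Ciprofloxacin was the reference. Run in triplicate, with the average taken. MIC was the lowest concentration inhibiting growth.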

Streptococcus pneumoniae [3] = experiment: Antimicrobial activity against Streptococcus pneumoniae RCMB 010010 assessed as diameter of zone inhibition at 100 ug/ml after 24 hrs by agar well diffusion assay; format: functional; conditions: for zone of inhibition at 100 µg/mL: RCMB 010010, 24 h, read-out: DIZ; how it was run: as §1
Staphylococcus aureus [4] = experiment: Antimicrobial activity against Staphylococcus aureus RCMB 010028 after 24 hrs by serial dilution method; format: functional; conditions: RCMB 010028, 24 h; how it was run: as §2
Aspergillus fumigatus [5] = experiment: Antimicrobial activity against Aspergillus fumigatus RCMB 02568 assessed as diameter of zone inhibition at 100 ug/ml after 48 hrs by agar well diffusion assay; format: functional; conditions: for zone of inhibition at 100 µg/mL: RCMB 02568, 48 h, read-out: DIZ
How it was run: (§3)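 Agar well diffusion on malt agar plates seeded with the fungus, using 1 cm wells. Plates were held at 4°C for 1 h for diffusion, then incubated at 28°C. Inhibition zone diameters were measured at 48 h. Amphotericin B was the positive control. Run in triplicate, with the mean zone reported.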

Candida albicans [6] = experiment: Antimicrobial activity against Candida albicans RCMB 05036 assessed as diameter of zone inhibition at 100 ug/ml after 48 hrs by agar well diffusion assay; format: functional; conditions: for zone of inhibition at 100 µg/mL: RCMB 05036, 48 h, read-out: DIZ; how it was run: as §3
Candida albicans [7] = experiment: Antimicrobial activity against Candida albicans RCMB 05036 after 48 hrs by serial dilution method; format: functional; conditions: RCMB 05036, 48 h
How it was run: as §2, with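 “28°C” for “37°C”, “48” for “24”, “Amphotericin B” for “Ciprofloxacin”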

Aspergillus fumigatus [8] = experiment: Antimicrobial activity against Aspergillus fumigatus RCMB 02568 after 48 hrs by serial dilution method; format: functional; conditions: RCMB 02568, 48 h
How it was run: as §2, with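 “28°C” for “37°C”, “48” for “24”, “Amphotericin B” for “Ciprofloxacin”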

Pseudomonas aeruginosa [9] = conditions: RCMB 010043, 100 ug/ml
Escherichia coli [10] = experiment: Antimicrobial activity against Escherichia coli RCMB 010052 assessed as diameter of zone inhibition at 100 ug/ml after 24 hrs by agar well diffusion assay; format: functional; conditions: for zone of inhibition at 100 µg/mL: RCMB 010052, 24 h, read-out: DIZ; how it was run: as §1
[11] = test system: Mycobacterium tuberculosis; experiment: Antimycobacterial activity against Mycobacterium tuberculosis RCMB 010126 clinical isolate after 7 days by MABA; format: functional
How it was run: (§4)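 Inoculum from fresh LJ culture resuspended in 7H9-S broth with casitone, glycerol and OADC, adjusted to McFarland No. 1 and diluted 1:20. Serial two-fold compound dilutions in 7H9-S; isoniazid reference. Incubated 7 days at 37°C in air, then Alamar blue added and incubated overnight. Percent inhibition = 1 − (test well/growth-control mean) × 100; MIC = lowest concentration preventing blue-to-pink change.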

[12] = test system: Mycobacterium tuberculosis; experiment: Antimycobacterial activity against Mycobacterium tuberculosis RCMB 010126 clinical isolate assessed as inhibition zone after 7 days by MABA; format: functional; how it was run: as §4
Escherichia coli [13] = experiment: Antimicrobial activity against Escherichia coli RCMB 010052 after 24 hrs by serial dilution method; format: functional; conditions: RCMB 010052, 24 h; how it was run: as §2
Pseudomonas aeruginosa [14] = conditions: RCMB 010043
[15] = Mycobacterium tuberculosis, RCMB 010126, 168 h

CC1(C)S[C@@H]2[C@H](NC(=O)[C@H](N)c3ccccc3)C(=O)N2[C@H]1C(=O)O [AMPICILLIN]
zone of inhibition at 100 µg/mL (Staphylococcus aureus [1]): 27.4 mm
MIC (Streptococcus pneumoniae [2]): 0.98 µg/mL (≈ 2.8 µM)
zone of inhibition at 100 µg/mL (Streptococcus pneumoniae [3]): 23.8 mm
MIC (Staphylococcus aureus [4]): 0.98 µg/mL (≈ 2.8 µM)

C[C@@H]1[C@H](O)[C@@H](C)/C=C/C=C/C=C/C=C/C=C/C=C/C=C/[C@H](O[C@@H]2O[C@H](C)[C@@H](O)[C@H](N)[C@@H]2O)C[C@@H]2O[C@](O)(C[C@@H](O)C[C@@H](O)[C@H](O)CC[C@@H](O)C[C@@H](O)CC(=O)O[C@H]1C)C[C@H](O)[C@H]2C(=O)O [AMPHOTERICIN B]
zone of inhibition at 100 µg/mL (Aspergillus fumigatus [5]): 23.7 mm
zone of inhibition at 100 µg/mL (Candida albicans [6]): 25.4 mm
MIC (Candida albicans [7]): 0.98 µg/mL (≈ 1.06 µM)
MIC (Aspergillus fumigatus [8]): 1.95 µg/mL (≈ 2.11 µM)

Cc1nc(-c2cccc(Cl)c2)ccc1C(=O)N/N=C/c1ccc(F)cc1
DIZ (Pseudomonas aeruginosa [9]): inactive
diameter of the inhibition zone (DIZ) (Aspergillus fumigatus [5]): inactive
diameter of the inhibition zone (DIZ) (Staphylococcus aureus [1]): inactive
diameter of the inhibition zone (DIZ) (Escherichia coli [10]): inactive
MIC [11, 15]: 3.12 µg/mL (≈ 8.48 µM)
diameter of the inhibition zone (DIZ) (Candida albicans [6]): inactive
diameter of the inhibition zone (DIZ) (Streptococcus pneumoniae [3]): inactive
inhibition zone (IZ) [12]: 52.34 mm

Cc1nc(-c2ccc(Cl)cc2)ccc1C(=O)N/N=C/c1ccc(F)cc1
DIZ (Pseudomonas aeruginosa [9]): inactive
diameter of the inhibition zone (DIZ) (Aspergillus fumigatus [5]): inactive
diameter of the inhibition zone (DIZ) (Staphylococcus aureus [1]): inactive
diameter of the inhibition zone (DIZ) (Escherichia coli [10]): inactive
MIC [11, 15]: 6.24 µg/mL (≈ 17 µM)
diameter of the inhibition zone (DIZ) (Candida albicans [6]): inactive
diameter of the inhibition zone (DIZ) (Streptococcus pneumoniae [3]): inactive
inhibition zone (IZ) [12]: 40.31 mm

NNC(=O)c1ccncc1 [ISONIAZID]
MIC [11, 15]: 0.75 µg/mL (≈ 5.47 µM)
inhibition zone (IZ) [12]: inactive

O=C(N/N=C/c1ccc(Cl)cc1)c1c[nH]c2cc(Cl)ccc2c1=O
DIZ (Pseudomonas aeruginosa [9]): inactive
zone of inhibition at 100 µg/mL (Aspergillus fumigatus [5]): 17.3 mm
zone of inhibition at 100 µg/mL (Staphylococcus aureus [1]): 16.2 mm
MIC (Escherichia coli [13]): 7.81 µg/mL (≈ 21.7 µM)
zone of inhibition at 100 µg/mL (Escherichia coli [10]): 18.3 mm
MIC [11, 15]: 99.8 µg/mL (≈ 277 µM)
MIC (Streptococcus pneumoniae [2]): 15.6 µg/mL (≈ 43.4 µM)
zone of inhibition at 100 µg/mL (Candida albicans [6]): 15.2 mm
zone of inhibition at 100 µg/mL (Streptococcus pneumoniae [3]): 17.1 mm
inhibition zone (IZ) [12]: 19.35 mm
MIC (Pseudomonas aeruginosa [14]): inactive
MIC (Staphylococcus aureus [4]): 31.2 µg/mL (≈ 86.8 µM)
MIC (Candida albicans [7]): 31.2 µg/mL (≈ 86.8 µM)
MIC (Aspergillus fumigatus [8]): 15.6 µg/mL (≈ 43.4 µM)

Cc1nc(-c2ccc(Cl)cc2)ccc1C(=O)N/N=C/c1ccc(Cl)cc1
DIZ (Pseudomonas aeruginosa [9]): inactive
diameter of the inhibition zone (DIZ) (Aspergillus fumigatus [5]): inactive
diameter of the inhibition zone (DIZ) (Staphylococcus aureus [1]): inactive
diameter of the inhibition zone (DIZ) (Escherichia coli [10]): inactive
MIC [11, 15]: 12.5 µg/mL (≈ 32.5 µM)
diameter of the inhibition zone (DIZ) (Candida albicans [6]): inactive
diameter of the inhibition zone (DIZ) (Streptococcus pneumoniae [3]): inactive
inhibition zone (IZ) [12]: 36.24 mm

O=C(N/N=C/c1ccc(F)cc1)c1c[nH]c2cc(Cl)ccc2c1=O
DIZ (Pseudomonas aeruginosa [9]): inactive
zone of inhibition at 100 µg/mL (Aspergillus fumigatus [5]): 16.8 mm
zone of inhibition at 100 µg/mL (Staphylococcus aureus [1]): 16.2 mm
zone of inhibition at 100 µg/mL (Escherichia coli [10]): 12.5 mm
MIC [11, 15]: 12.5 µg/mL (≈ 36.3 µM)
zone of inhibition at 100 µg/mL (Candida albicans [6]): 14.4 mm
zone of inhibition at 100 µg/mL (Streptococcus pneumoniae [3]): 16.9 mm
inhibition zone (IZ) [12]: 36.42 mm

COc1cc(/C=N/NC(=O)c2c[nH]c3cc(Cl)ccc3c2=O)cc(OC)c1OC
DIZ (Pseudomonas aeruginosa [9]): inactive
diameter of the inhibition zone (DIZ) (Aspergillus fumigatus [5]): inactive
diameter of the inhibition zone (DIZ) (Staphylococcus aureus [1]): inactive
diameter of the inhibition zone (DIZ) (Escherichia coli [10]): inactive
MIC [11, 15]: 6.24 µg/mL (≈ 15 µM)
diameter of the inhibition zone (DIZ) (Candida albicans [6]): inactive
diameter of the inhibition zone (DIZ) (Streptococcus pneumoniae [3]): inactive
inhibition zone (IZ) [12]: 42.65 mm

Cc1ccc(/C=N/NC(=O)c2c[nH]c3ccc(Cl)cc3c2=O)cc1
DIZ (Pseudomonas aeruginosa [9]): inactive
zone of inhibition at 100 µg/mL (Aspergillus fumigatus [5]): 10.3 mm
diameter of the inhibition zone (DIZ) (Staphylococcus aureus [1]): inactive
diameter of the inhibition zone (DIZ) (Escherichia coli [10]): inactive
MIC [11]: inactive
zone of inhibition at 100 µg/mL (Candida albicans [6]): 12.1 mm
zone of inhibition at 100 µg/mL (Streptococcus pneumoniae [3]): 20.4 mm
inhibition zone (IZ) [12]: inactive
